In ChEMBL document CHEMBL2176871, “Development of ligands at γ-aminobutyrric acid type A (GABAA) receptor subtype as new agents for pain relief” (Bioorg Med Chem, 2011):
Active and inactive are the calls of the source.

Experiments:
Rattus norvegicus [1] = test: Toxicity in Sprague-Dawley rat mononeuropathy pain model assessed as effect on contralateral paw pressure at 30 mg/kg, po after 30 mins by paw pressure test; type: organism-based; parameters: dose 30 mg/kg, route oral; conditions: in vivo, 0.5 h
Method in brief: (§1)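 Same sciatic-ligation rat model, 14 days after surgery. Threshold measured on the non-operated contralateral hind paw by analgesimeter at 32 g/s; first-struggle endpoint; 250 g cut-off; pretest rats outside 40–75 g rejected. Compound given po in 10 ml/kg; readings at 15, 30 and 45 min.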

Rattus norvegicus [2] = test: Toxicity in Sprague-Dawley rat mononeuropathy pain model assessed as effect on contralateral paw pressure at 30 mg/kg, po after 45 mins by paw pressure test; type: organism-based; parameters: dose 30 mg/kg, route oral; conditions: in vivo, 0.75 h; method in brief: as §1
Mus musculus [3] = test: Anxiolytic-like activity in Swiss albino mouse at 10 to 30 mg/kg, po after 30 mins by light/dark box test; type: functional, organism-based
Method in brief: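 Male Swiss mice tested in a two-compartment light/dark box. Transfers between compartments and time spent in the lit side recorded. Compound given po 30 min before testing, in 10 ml/kg; flumazenil given i.p. for antagonism; 8 mice per group.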

Rattus norvegicus [4] = test: Antinociceptive activity in Sprague-Dawley rat mononeuropathy pain model assessed as increase in injured paw pressure at 60 mg/kg, po after 45 mins by paw pressure test relative to non-treated control; type: functional
Method in brief: (§2)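 Chronic constriction injury: loose ligatures placed on the common sciatic nerve under chloral hydrate; contralateral sham dissection. Tested 14 days after surgery. Paw pressure applied at 32 g/s; threshold taken as the force causing the first struggle; cut-off 250 g; pretest outliers (<40 g or >75 g) excluded. Oral dosing in 10 ml/kg; read at 15, 30 and 45 min; compared with a CMC-treated group.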

Rattus norvegicus [5] = test: Antinociceptive activity in Sprague-Dawley rat mononeuropathy pain model assessed as increase in injured paw pressure at 30 mg/kg, po after 30 mins by paw pressure test relative to non-treated control; type: functional; method in brief: as §2
Rattus norvegicus [6] = test: Antinociceptive activity in Sprague-Dawley rat mononeuropathy pain model assessed as increase in injured paw pressure at 30 mg/kg, po after 15 mins by paw pressure test relative to non-treated control; type: functional; method in brief: as §2
Rattus norvegicus [7] = test: Toxicity in Sprague-Dawley rat mononeuropathy pain model assessed as effect on contralateral paw pressure at 60 mg/kg, po after 30 mins by paw pressure test; type: organism-based; parameters: dose 60 mg/kg, route oral; conditions: in vivo, 0.5 h; method in brief: as §1
Rattus norvegicus [8] = test: Toxicity in Sprague-Dawley rat mononeuropathy pain model assessed as effect on contralateral paw pressure at 1 mg/kg, po after 45 mins by paw pressure test; type: organism-based; parameters: dose 1 mg/kg, route oral; conditions: in vivo, 0.75 h; method in brief: as §1
Mus musculus [9] = test: Antihyperalgesic activity against streptozotocin-induced hyperalgesia in Swiss albino mouse […] assessed as licking latency time at 30 mg/kg, po after 30 mins by hot plate test (reference value: 9.2 +/- 0.8 secs); type: functional
Rattus norvegicus [10] = test: Toxicity in Sprague-Dawley rat mononeuropathy pain model assessed as effect on contralateral paw pressure at 1 mg/kg, po after 15 mins by paw pressure test; type: organism-based; parameters: dose 1 mg/kg, route oral; conditions: in vivo, 0.25 h; method in brief: as §1
Rattus norvegicus [11] = test: Toxicity in Sprague-Dawley rat mononeuropathy pain model assessed as effect on contralateral paw pressure at 10 mg/kg, po after 45 mins by paw pressure test; type: organism-based; parameters: dose 10 mg/kg, route oral; conditions: in vivo, 0.75 h; method in brief: as §1
Rattus norvegicus [12] = test: Toxicity in Sprague-Dawley rat mononeuropathy pain model assessed as effect on contralateral paw pressure at 10 mg/kg, po after 15 mins by paw pressure test; type: organism-based; parameters: dose 10 mg/kg, route oral; conditions: in vivo, 0.25 h; method in brief: as §1
Rattus norvegicus [13] = test: Antinociceptive activity in Sprague-Dawley rat mononeuropathy pain model assessed as increase in injured paw pressure at 10 mg/kg, po after 30 mins by paw pressure test relative to non-treated control; type: functional; method in brief: as §2
Mus musculus [14] = test: Analgesic activity in Swiss albino mouse abdominal constriction model assessed as decrease in number of acetic acid-induced writhing at 10 to 30 mg/kg, po after 30 mins; type: functional, organism-based; conditions: Abdomen
Method in brief: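 Male Swiss albino mice (23–30 g). Compounds given po in 1% CMC vehicle 30 min before the test. Acetic acid 0.6% injected i.p. at 10 ml/kg. Stretching movements were counted for 10 min, starting 5 min after the acetic acid injection. 8–15 mice per group.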

Rattus norvegicus [15] = test: Toxicity in Sprague-Dawley rat mononeuropathy pain model assessed as effect on contralateral paw pressure at 10 mg/kg, po after 30 mins by paw pressure test; type: organism-based; parameters: dose 10 mg/kg, route oral; conditions: in vivo, 0.5 h; method in brief: as §1
Rattus norvegicus [16] = test: Toxicity in Sprague-Dawley rat mononeuropathy pain model assessed as effect on contralateral paw pressure at 60 mg/kg, po after 45 mins by paw pressure test; type: organism-based; parameters: dose 60 mg/kg, route oral; conditions: in vivo, 0.75 h; method in brief: as §1
Mus musculus [17] = test: Antihyperalgesic activity against streptozotocin-induced hyperalgesia in Swiss albino mouse […] assessed as licking latency time at 30 mg/kg, po after 45 mins by hot plate test (reference value: 9.2 +/- 0.8 secs); type: functional
Rattus norvegicus [18] = test: Antinociceptive activity in Sprague-Dawley rat mononeuropathy pain model assessed as increase in injured paw pressure at 10 mg/kg, po after 45 mins by paw pressure test relative to non-treated control; type: functional; method in brief: as §2
Rattus norvegicus [19] = test: Antinociceptive activity in Sprague-Dawley rat mononeuropathy pain model assessed as increase in injured paw pressure at 10 mg/kg, po after 15 mins by paw pressure test relative to non-treated control; type: functional; method in brief: as §2
Mus musculus [20] = test: Antihyperalgesic activity Swiss albino mouse […] assessed as licking latency time at 30 mg/kg, po after 15 mins by hot plate test (reference value: 17.9 +/- 1.1 secs); type: functional
Method in brief: (§3)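 Hot plate at 52.5 ± 0.1 °C in non-diabetic male Swiss mice. Latency to licking of fore or hind paws was timed before dosing and every 15 min up to 60 min after oral dosing. Mice with pretest latencies below 12 s or above 18 s were excluded. Cut-off was 45 s.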

Mus musculus [21] = test: Antihyperalgesic activity Swiss albino mouse […] assessed as licking latency time at 30 mg/kg, po after 45 mins by hot plate test (reference value: 17.9 +/- 1.1 secs); type: functional; method in brief: as §3
Mus musculus [22] = test: Antihyperalgesic activity Swiss albino mouse […] assessed as licking latency time at 30 mg/kg, po after 60 mins by hot plate test (reference value: 17.9 +/- 1.1 secs); type: functional; method in brief: as §3
Rattus norvegicus [23] = test: Toxicity in Sprague-Dawley rat mononeuropathy pain model assessed as effect on contralateral paw pressure at 30 mg/kg, po after 15 mins by paw pressure test; type: organism-based; parameters: dose 30 mg/kg, route oral; conditions: in vivo, 0.25 h; method in brief: as §1
Mus musculus [24] = test: Antihyperalgesic activity Swiss albino mouse […] assessed as licking latency time at 30 mg/kg, po after 30 mins by hot plate test (reference value: 17.9 +/- 1.1 secs); type: functional; method in brief: as §3
Bos taurus = species on record: Bos taurus; test: Displacement of [3H]Ro151788 from GABA(A)/BzR in bovine cerebral cortex membrane at 10 uM; type: cell membranes
Method in brief: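 Bovine cerebral cortex membranes in 50 mM Tris-citrate pH 7.4; [3H]flumazenil displacement. Compounds first tested at a fixed 10 µM; Ki determined only when inhibition exceeded 80%, using at least six concentrations. Five experiments run in triplicate; IC50 obtained by iterative curve fitting and converted to Ki with the Cheng–Prusoff equation.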

Mus musculus [25] = test: Antihyperalgesic activity against streptozotocin-induced hyperalgesia in Swiss albino mouse […] assessed as licking latency time at 30 mg/kg, po after 60 mins by hot plate test (reference value: 9.2 +/- 0.8 secs); type: functional
Rattus norvegicus [26] = test: Antinociceptive activity in Sprague-Dawley rat mononeuropathy pain model assessed as increase in injured paw pressure at 30 mg/kg, po after 45 mins by paw pressure test relative to non-treated control; type: functional; method in brief: as §2
Mus musculus [27] = test: Antihyperalgesic activity against streptozotocin-induced hyperalgesia in Swiss albino mouse […] assessed as licking latency time at 30 mg/kg, po after 15 mins by hot plate test (reference value: 9.2 +/- 0.8 secs); type: functional

Cc1cnn2c1n[n+]([O-])c1ccc(OCc3ccccc3)cc12
Activity (Rattus norvegicus [1]): 63.8 g
Activity (Rattus norvegicus [2]): 60.5 g
Activity (Mus musculus [3]): Active
Activity (Rattus norvegicus [4]): 31.5 g
Activity (Rattus norvegicus [5]): 44.2 g
Activity (Rattus norvegicus [6]): 52.8 g
Activity (Rattus norvegicus [7]): 60.8 g
Activity (Rattus norvegicus [8]): 59.1 g
Time (Mus musculus [9]): 17.6 s
Activity (Rattus norvegicus [10]): 57.3 g
Activity (Rattus norvegicus [11]): 63.5 g
Activity (Rattus norvegicus [12]): 60.4 g
Activity (Rattus norvegicus [13]): 40.1 g
Activity (Mus musculus [14]): inactive
Activity (Rattus norvegicus [15]): 62.7 g
Activity (Rattus norvegicus [16]): 57.2 g
Time (Mus musculus [17]): 18.8 s
Activity (Rattus norvegicus [18]): 30.4 g
Activity (Rattus norvegicus [19]): 48.7 g
Time (Mus musculus [20]): 17.2 s
Time (Mus musculus [21]): 18.5 s
Time (Mus musculus [22]): 17.2 s
Activity (Rattus norvegicus [23]): 62.7 g
Time (Mus musculus [24]): 18.1 s
inhibition (Bos taurus): > 80%
Time (Mus musculus [25]): 15.7 s
Activity (Rattus norvegicus [26]): 35.2 g
Time (Mus musculus [27]): 14.9 s
